In the M2OR odorant receptor database:

biological target: T1, UniProt Q924H8; conditions: stereoisomer not certain
T1 sequence (whole entry): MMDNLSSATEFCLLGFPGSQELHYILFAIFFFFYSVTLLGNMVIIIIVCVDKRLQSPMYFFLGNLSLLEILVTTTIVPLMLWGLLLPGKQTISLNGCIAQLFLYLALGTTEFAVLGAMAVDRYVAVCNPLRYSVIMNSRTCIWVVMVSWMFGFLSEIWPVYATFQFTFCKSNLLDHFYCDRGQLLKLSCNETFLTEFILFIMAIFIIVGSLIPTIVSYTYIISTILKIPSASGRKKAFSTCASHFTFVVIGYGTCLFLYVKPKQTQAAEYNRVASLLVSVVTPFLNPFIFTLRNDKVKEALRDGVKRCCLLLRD
Method in brief: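 Transient luciferase assays in mammalian cell lines were common, though methods varied by source. The values come from published papers and their supplementary material, with extra details from the original authors when needed. Responsive refers to a measured signal the original authors judged statistically different from baseline, and non-responsive (inactive) to the remainder.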
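Note: active if original authors judged signal statistically different from baseline.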

Row | SMILES | odorant receptor agonist call
1 | CCCCCOC(=O)CCC | inactive
2 | CC=C(C)C=O | inactive
3 | CCCCCC(=Cc1ccccc1)C(OC)OC | inactive
4 | CCc1ccc(O)cc1 | inactive
5 | CC(C)=C1CCC(C)CC1=O (stereo unspecified) | inactive
6 | CCCCCCC(=O)OCCCC | inactive
7 | CC(=O)OCc1ccc2c(c1)OCO2 | inactive
8 | CCCCCCCCC=CC=O | inactive
9 | CC1CC=CCCCCCCCCCC(=O)C1 (stereo unspecified) | active
10 | O=C(O)C1CCC1 | inactive
11 | CCc1ccccc1O | inactive
12 | C=CC(=C)CCC=C(C)CCC=C(C)C | inactive
13 | CCCCCC=CCCC=O | inactive
14 | CCc1ncc(C)nc1CC | inactive
15 | COc1nccnc1C | inactive
16 | CC(C)=CCCC(C)=CCOC(=O)C(C)C | inactive
17 | CCCCCOC(=O)CC | inactive
18 | OCCCCCCCCCO | inactive

Row | SMILES | odorant receptor agonist call
19 | CCC(C)O (stereo unspecified) | inactive
20 | CCCC=O | inactive
21 | OCC=Cc1ccccc1 | inactive
22 | Cc1ccc(OC(=O)C(C)C)cc1 | inactive
23 | COC(OC)c1ccccc1 | inactive
24 | COc1nccnc1C(C)C | inactive
25 | CCCCCCCCCCOC(C)=O | inactive
26 | CCSCC | inactive
27 | C=C1C2CCC(C2)C1(C)C (stereo unspecified) | inactive
28 | CCN(CC)CC | inactive
29 | CCCCCCCCCC=CC=O | inactive
30 | CCOC(=O)CC(C)C | inactive
31 | CCC=CCCCCC=O | inactive
32 | CC1(C)CC(=O)CC(=O)C1 | inactive
33 | CCc1nccnc1CC | inactive
34 | CCCO | inactive
35 | CCCCCCCOC(=O)C(C)C | inactive
36 | C1CCOCC1 | inactive
